Our source for the Activity, MIC and MFC values is ChEMBL document CHEMBL1141852, “Two auronols from Pseudolarix amabilis” (1999).

One experiment relates to Candida albicans. Nature of the experiment: Antimicrobial activity against Candida albicans. Format: functional. Put shortly: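 Broth microdilution in 96-well plates. Inoculum was a 24 h Candida albicans culture diluted in Sabouraud dextrose broth. Incubation was at 30 or 37 °C. MIC was taken as the lowest concentration giving at least 80% growth inhibition.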
The test system of experiment [1] is Trichophyton mentagrophytes. Nature of the experiment: Antimicrobial activity against Trichophyton mentagrophytes. Format: functional. Put shortly:
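Microdilution in 96-well plates. The Trichophyton mentagrophytes inoculum was spores scraped from fungal growth into Mycophil broth. Pure compounds were tested at final 50 down to 0.20 µg/mL in twofold steps. Incubation was at 30 or 37 °C. MIC was taken as the lowest concentration inhibiting at least 80% of growth.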

Structures are written as SMILES. Values after ≈ are worked out from the molar mass of the structure shown. Active and inactive are the calls of the source.

Take `CC(=O)O[C@]12CCC(C)=CC[C@]13CC[C@H]2[C@@](C)(/C=C/C=C(\C)C(=O)O[C@@H]1O[C@H](CO)[C@@H](O)[C@H](O)[C@H]1O)OC3=O`: the outcome (with Candida albicans; in experiment [1]) was inactive. The compound `O=c1c(O)c(-c2cc(O)c(O)c(O)c2)oc2cc(O)cc(O)c12` [MYRICETIN] came in with an MIC in experiment [1] of 50 µg/mL (≈ 157 µM).

In turn, `C[C@@H]1[C@H](O)[C@@H](C)/C=C/C=C/C=C/C=C/C=C/C=C/C=C/[C@H](O[C@@H]2O[C@H](C)[C@@H](O)[C@H](N)[C@@H]2O)C[C@@H]2O[C@](O)(C[C@@H](O)C[C@@H](O)[C@H](O)CC[C@@H](O)C[C@@H](O)CC(=O)O[C@H]1C)C[C@H](O)[C@H]2C(=O)O` [AMPHOTERICIN B] came in with an MFC against Candida albicans of 0.39 µg/mL (≈ 0.422 µM). For the same compound, the outcome in experiment [1] was inactive.

For the compound `O=C1c2c(O)cc(O)cc2OC1(O)Cc1cc(O)c(O)c(O)c1` (configuration not stated), the outcome (with Candida albicans; in experiment [1]) was inactive.

For the compound `COC(=O)C1=CC[C@@]23CC[C@@H]([C@@](C)(/C=C/C=C(\C)C(=O)O[C@@H]4O[C@H](CO)[C@@H](O)[C@H](O)[C@H]4O)OC2=O)[C@@]3(OC(C)=O)CC1`, the outcome (in the experiment on Candida albicans; in experiment [1]) was inactive. For the compound `C/C(=C\C=C\[C@@]1(C)OC(=O)[C@]23CC=C(C(=O)O)CC[C@]2(O)[C@H]1CC3)C(=O)O`, the outcome (with Candida albicans; in experiment [1]) was inactive.

With `COc1c(O)cc(CC2(O)Oc3cc(O)cc(O)c3C2=O)cc1O` (configuration not stated), the result (with Candida albicans; in experiment [1]) was inactive.

In the experiment with Candida albicans, `COC(=O)C1=CC[C@@]23CC[C@@H]([C@@](C)(/C=C/C=C(\C)C(=O)O)OC2=O)[C@@]3(OC(C)=O)CC1` [PSEUDOLARIC ACID B] registered a minimum fungicidal concentration (MFC) of 6.25 µg/mL (≈ 14.5 µM) and an MIC of 3.12 µg/mL (≈ 7.23 µM).

Turning to `COC(=O)C1=CC[C@@]23CC[C@@H]([C@@](C)(/C=C/C=C(\C)C(=O)O)OC2=O)[C@@]3(O)CC1`, the result (in the experiment on Candida albicans; in experiment [1]) was inactive.

What is called MIC is the lowest concentration found to suppress growth. A higher MIC goes with weaker potency. As usually defined, the MFC is the smallest concentration meeting the test's criterion for killing the fungus. The low end stands for more potent killing, the high end for less potent killing.
